# Assay results taken from ChEMBL document CHEMBL1641580, “Identification of 3-phenylaminoquinolinium and 3-phenylaminopyridinium salts as new agents against opportunistic fungal pathogens” (Bioorg Med Chem, 2011).
# Legend:
# Aspergillus fumigatus [1] = assay: Antifungal activity against Aspergillus fumigatus ATCC 90906 assessed as inhibition of fungal growth by alamar blue assay; assay type: functional, organism-based
# Outline: (§1)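 Broth microdilution modified from NCCLS. DMSO stocks serially diluted in saline and plated in duplicate. Inoculum set by 0.5 McFarland standard. Media: C. albicans in SDB or RPMI 1640; C. neoformans in SDB; A. fumigatus in RPMI-1640 + 5% Alamar Blue. Highest final concentration 20 µg/mL. Plates read before and after incubation by fluorescence 544ex/590em (A. fumigatus) or OD 630 nm. IC50 from percent growth vs concentration.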
# Candida albicans [2] = assay: Antifungal activity against Candida albicans ATCC 90028 by microscopy; assay type: functional
# Outline: (§2)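 Modified NCCLS microdilution. Samples in DMSO serially diluted in saline and tested in duplicate against inocula standardized to 0.5 McFarland. Broths: C. albicans SDB or RPMI 1640; C. neoformans SDB; A. fumigatus YM broth. Highest final concentration 20 µg/mL. MIC read visually as the lowest concentration with no detectable growth (for Alamar Blue wells, no blue-to-pink change).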
# Aspergillus fumigatus [3] = assay: Fungicidal activity against Aspergillus fumigatus ATCC 90906; assay type: functional
# Candida albicans [4] = assay: Antifungal activity against Candida albicans ATCC 90028 assessed as inhibition of fungal growth by alamar blue assay; assay type: functional, organism-based; outline: as §1
# Candida albicans [5] = assay: Fungicidal activity against Candida albicans ATCC 90028; assay type: functional
# [6] = Cytotoxicity against african green monkey Vero cells after 48 hrs by neutral red assay; assay type: cell-based; details: chlorocebus sabaeus, read-out: TC50
# Outline: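 Vero kidney fibroblasts seeded at 25,000 cells/well and grown 24 h, then exposed to samples up to 20 µg/ml for 48 h. Viable cells measured by neutral red assay. IC50 taken from growth-inhibition vs concentration curves. DMSO served as vehicle control.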
# Aspergillus fumigatus [7] = assay: Antifungal activity against Aspergillus fumigatus ATCC 90906 by microscopy; assay type: functional; outline: as §2
# Cryptococcus neoformans [8] = assay: Antifungal activity against Cryptococcus neoformans ATCC 90113 by microscopy; assay type: functional
# Outline: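 Modified NCCLS microdilution. Samples in DMSO serially diluted in saline and tested in duplicate against inocula standardized to 0.5 McFarland. Highest final concentration 20 µg/mL. MIC read visually as the lowest concentration with no detectable growth (for Alamar Blue wells, no blue-to-pink change).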
# Cryptococcus neoformans [9] = assay: Fungicidal activity against Cryptococcus neoformans ATCC 90113; assay type: functional
# Cryptococcus neoformans [10] = assay: Antifungal activity against Cryptococcus neoformans ATCC 90113 assessed as inhibition of fungal growth by alamar blue assay; assay type: functional, organism-based; outline: as §1
# [11] = Aspergillus fumigatus, ATCC 90906, read-out: IC50
Structure (SMILES),IC50 (Aspergillus fumigatus [1]; [11]),MIC (Candida albicans [2]),MFC (Aspergillus fumigatus [3]),IC50 (Candida albicans [4]),MFC (Candida albicans [5]),CC50 at 48 h [6],MIC (Aspergillus fumigatus [7]),MIC (Cryptococcus neoformans [8]),MFC (Cryptococcus neoformans [9]),IC50 (Cryptococcus neoformans [10]),IC50 (Aspergillus fumigatus [1])
Cc1cccc(N(CCCCCC2CCCCC2)c2ccc[n+](C)c2)c1.[I-],8.7 µg/mL,5 µg/mL,20 µg/mL,3 µg/mL,10 µg/mL,> 10 µg/mL,10 µg/mL,2.5 µg/mL,2.5 µg/mL,1.4 µg/mL,
C[n+]1cccc(N(CCCCCC2CCCCC2)c2cccc(Cl)c2)c1.[I-],12.4 µg/mL,5 µg/mL,20 µg/mL,3 µg/mL,10 µg/mL,> 10 µg/mL,20 µg/mL,1.3 µg/mL,1.3 µg/mL,0.7 µg/mL,
C[n+]1c2ccccc2cc2[nH]c3ccc(Cl)cc3c21.[I-],> 20 µg/mL,> 20 µg/mL,,4.5 µg/mL,,1.5 µg/mL,,> 20 µg/mL,,15 µg/mL,
C[n+]1cc(N(CCCCCC2CCCCC2)c2cccc(Cl)c2)cc2ccccc21.[I-],1 µg/mL,2.5 µg/mL,10 µg/mL,0.9 µg/mL,10 µg/mL,> 10 µg/mL,2.5 µg/mL,1.3 µg/mL,5 µg/mL,0.9 µg/mL,
C[n+]1cccc(N(CCCCCC2CCCCC2)c2ccc(Cl)cc2)c1.[I-],1 µg/mL,3.1 µg/mL,,1.5 µg/mL,,> 10 µg/mL,1.6 µg/mL,1.6 µg/mL,,1 µg/mL,
CCc1ccc(N(CCCCCC2CCCCC2)c2ccc[n+](C)c2)cc1.[I-],2.7 µg/mL,2.5 µg/mL,,1.3 µg/mL,5 µg/mL,10 µg/mL,5 µg/mL,0.6 µg/mL,5 µg/mL,0.4 µg/mL,
C[n+]1cc(N(CCCCCC2CCCCC2)c2ccccc2)cc2ccccc21.[I-],4.6 µg/mL,2.5 µg/mL,10 µg/mL,1.2 µg/mL,2.5 µg/mL,9.8 µg/mL,10 µg/mL,0.3 µg/mL,0.6 µg/mL,0.2 µg/mL,
C[n+]1cc(N(CCCCCC2CCCCC2)c2ccccc2Cl)cc2ccccc21.[I-],3.1 µg/mL,1.3 µg/mL,20 µg/mL,0.63 µg/mL,1.3 µg/mL,,5 µg/mL,0.3 µg/mL,0.6 µg/mL,0.2 µg/mL,
C[n+]1c2ccc(Cl)cc2cc2c1c1ccccc1n2CCCCCC1CCCCC1.[I-],,1.3 µg/mL,> 20 µg/mL,0.6 µg/mL,> 20 µg/mL,1.4 µg/mL,1.3 µg/mL,2.5 µg/mL,10 µg/mL,0.9 µg/mL,
CSc1ccc(N(CCCCCC2CCCCC2)c2ccc[n+](C)c2)cc1.[I-],6.4 µg/mL,5 µg/mL,10 µg/mL,2 µg/mL,10 µg/mL,> 10 µg/mL,10 µg/mL,1.3 µg/mL,2.5 µg/mL,1.2 µg/mL,
[I-].c1ccc(Nc2cc3ccccc3[n+](CCCCCC3CCCCC3)c2)cc1,1 µg/mL,10 µg/mL,10 µg/mL,3.5 µg/mL,> 20 µg/mL,,2.5 µg/mL,2.5 µg/mL,10 µg/mL,1.5 µg/mL,
C[n+]1c2cccc(Cl)c2cc2[nH]c3ccccc3c21.O=S(=O)([O-])C(F)(F)F,> 20 µg/mL,> 20 µg/mL,,0.6 µg/mL,,5 µg/mL,,> 20 µg/mL,,7 µg/mL,
C[n+]1c2cc(Cl)ccc2c(Cl)c2[nH]c3ccccc3c21.[I-],> 20 µg/mL,10 µg/mL,,1 µg/mL,> 20 µg/mL,10 µg/mL,,10 µg/mL,> 20 µg/mL,6 µg/mL,
C[n+]1cccc(N(CCCCCC2CCCCC2)c2cccc(C(F)(F)F)c2)c1.[I-],1.5 µg/mL,5 µg/mL,10 µg/mL,3 µg/mL,20 µg/mL,> 10 µg/mL,2.5 µg/mL,2.5 µg/mL,5 µg/mL,1.5 µg/mL,
C[n+]1cccc(N(CCCCCC2CCCCC2)c2ccc(C(F)(F)F)cc2)c1.[I-],1.5 µg/mL,2.5 µg/mL,5 µg/mL,1 µg/mL,10 µg/mL,> 10 µg/mL,2.5 µg/mL,2.5 µg/mL,5 µg/mL,1.5 µg/mL,
C[n+]1c2ccccc2cc2[nH]c3c(Cl)cccc3c21.[I-],,,,> 20 µg/mL,,3.2 µg/mL,,,,> 20 µg/mL,
C[n+]1c2ccccc2cc2[nH]c3ccc(Br)cc3c21.[I-],,> 20 µg/mL,,2.5 µg/mL,,0.93 µg/mL,10 µg/mL,20 µg/mL,,2.5 µg/mL,
C[n+]1c2cc(Cl)ccc2cc2[nH]c3ccccc3c21.O=S(=O)([O-])C(F)(F)F,> 20 µg/mL,> 20 µg/mL,,3 µg/mL,,2.1 µg/mL,,> 20 µg/mL,,15 µg/mL,
Clc1ccc(Nc2cc3ccccc3[n+](CCCCCC3CCCCC3)c2)cc1.[I-],,> 20 µg/mL,,2 µg/mL,,> 10 µg/mL,,1.6 µg/mL,> 20 µg/mL,1 µg/mL,Not Active
Cc1ccccc1N(CCCCCC1CCCCC1)c1ccc[n+](C)c1.[I-],19 µg/mL,5 µg/mL,> 20 µg/mL,2.6 µg/mL,5 µg/mL,,> 20 µg/mL,2.5 µg/mL,2.5 µg/mL,1.5 µg/mL,
C[n+]1c2ccc(Cl)cc2cc2[nH]c3ccccc3c21.[I-],10 µg/mL,5.5 µg/mL,> 20 µg/mL,0.5 µg/mL,> 20 µg/mL,,> 20 µg/mL,5 µg/mL,> 20 µg/mL,2 µg/mL,
C[n+]1cccc(N(CCCCCC2CCCCC2)c2ccccc2Cl)c1.[I-],18 µg/mL,5 µg/mL,> 20 µg/mL,2.8 µg/mL,5 µg/mL,,> 20 µg/mL,2.5 µg/mL,2.5 µg/mL,2 µg/mL,
C[n+]1c2ccccc2cc2[nH]c3cccc(Cl)c3c21.[I-],> 20 µg/mL,,,> 20 µg/mL,,> 4.7 µg/mL,,,,> 20 µg/mL,
